The values below come from ChEMBL document CHEMBL3526066, “In vitro metabolism of 17-(dimethylaminoethylamino)-17-demethoxygeldanamycin in human liver microsomes” (Drug Metab Dispos, 2011).

For series [1], the system named is Liver microsome. The series can be described thus: Drug metabolism in human liver microsomes assessed as (4E,6Z,8S,9S,10E,12S,13R,14S,16R)-19-(2-(dimethylamino)ethylamino)-13-hydroxy-10-(hydroxymethyl)-8,14-dimethoxy-4,12,16-trimethyl-3,20,22-trioxo-2-azabicyclo[16.3.1]docosa-1(21),4,6,10,18-pentaen-9-yl carbamate formation at 37 degC in presence of reduced GSH by liquid chromatography-tandem mass spectrometry. Type of series: ADME. The following applies: read-out: Km(app). A general note: Liver microsomes are vesicles of endoplasmic reticulum, rich in cytochrome P450 enzymes.

Series [2] in a line: Total clearance in human. Format: ADME, organism-based. Conditions: in vivo.
For the next series, the target named is Cytochrome P450 2E1 (Homo sapiens, UniProt P05181). Briefly: Drug metabolism assessed as human recombinant CYP2E1-mediated oxidative metabolism at 1 uM by liquid chromatography-tandem mass spectrometry. Format: ADME. Conditions: recombinant enzyme.
Sequence of Cytochrome P450 2E1 (P05181 whole entry): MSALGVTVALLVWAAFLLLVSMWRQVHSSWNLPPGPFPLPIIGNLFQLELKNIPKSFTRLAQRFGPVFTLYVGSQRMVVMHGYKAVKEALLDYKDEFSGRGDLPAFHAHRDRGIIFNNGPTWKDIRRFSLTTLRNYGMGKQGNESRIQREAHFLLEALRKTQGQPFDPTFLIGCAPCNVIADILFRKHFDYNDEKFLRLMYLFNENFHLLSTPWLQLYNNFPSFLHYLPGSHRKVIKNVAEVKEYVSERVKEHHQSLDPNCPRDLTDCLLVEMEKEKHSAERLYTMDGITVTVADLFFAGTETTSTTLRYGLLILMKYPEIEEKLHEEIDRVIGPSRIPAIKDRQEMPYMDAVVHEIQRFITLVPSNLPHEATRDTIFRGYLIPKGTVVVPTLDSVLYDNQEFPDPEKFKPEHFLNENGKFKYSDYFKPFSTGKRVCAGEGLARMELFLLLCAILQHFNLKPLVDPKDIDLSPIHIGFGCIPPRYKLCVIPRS
The nature of series [3]: Drug metabolism in human liver microsomes assessed as stability after 2 hrs relative to control by liquid chromatography-tandem mass spectrometry. Conditions: read-out: Stability. Type of series: ADME. In outline:
(§1)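 Pooled human liver microsomes (1 mg/ml) were incubated at 37°C with substrate (5 µM final), 1 mM β-NADPH and 3.3 mM MgCl2 in 0.1 M phosphate buffer, with or without 5 mM reduced GSH. Aliquots were taken from 1 to 120 min and quenched in ice-cold acetonitrile containing internal standard. LC-MS/MS peak-area ratios to internal standard were normalised to the 1-min sample.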

Series [4] is described as follows: Terminal half life in human. Format: ADME, organism-based. Conditions: in vivo, read-out: beta t1/2 (converted).
In the next series the target is Cytochrome P450 3A5 (Homo sapiens, UniProt P20815). The series can be described thus: Drug metabolism assessed as human recombinant CYP3A5-mediated (4E,6Z,8S,9S,10E,12S,13R,14S,16R)-19-(2-(dimethylamino)ethylamino)-13-hydroxy-8,14-dimethoxy-4,10,12,16-tetramethyl-3,20,22-trioxo-2-azabicyclo[16.3.1]docosa-1(21),4,6,10,18-pentaen-9-yl carbamate formation at 1 uM relative to CYP3A4. The following applies: recombinant enzyme. Format: ADME.
Sequence of Cytochrome P450 3A5 (P20815 whole entry): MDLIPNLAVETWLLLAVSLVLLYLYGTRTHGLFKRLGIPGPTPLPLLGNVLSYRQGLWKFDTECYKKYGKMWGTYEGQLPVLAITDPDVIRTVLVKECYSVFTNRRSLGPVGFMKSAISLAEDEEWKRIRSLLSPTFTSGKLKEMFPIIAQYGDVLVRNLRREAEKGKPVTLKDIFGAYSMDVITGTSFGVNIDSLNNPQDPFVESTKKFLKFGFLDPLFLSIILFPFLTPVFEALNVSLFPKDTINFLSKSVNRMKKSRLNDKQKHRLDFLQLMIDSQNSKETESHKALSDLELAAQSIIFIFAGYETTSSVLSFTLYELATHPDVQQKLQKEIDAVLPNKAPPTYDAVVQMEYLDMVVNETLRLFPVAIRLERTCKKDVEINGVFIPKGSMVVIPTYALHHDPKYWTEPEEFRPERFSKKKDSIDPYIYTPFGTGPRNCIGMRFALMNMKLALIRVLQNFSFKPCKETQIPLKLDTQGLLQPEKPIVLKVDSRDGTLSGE

For series [5], the system named is Liver microsome. Briefly: Drug metabolism in human liver microsomes assessed as (4E,6Z,8S,9S,10E,12S,13R,14S,16R)-19-(2-(dimethylamino)ethylamino)-8,13-dihydroxy-14-methoxy-4,10,12,16-tetramethyl-3,20,22-trioxo-2-azabicyclo[16.3.1]docosa-1(21),4,6,10,18-pentaen-9-yl carbamate formation at 1 uM 17-DMAG by liquid chromatography-tandem mass spectrometry in presence of 1 uM ketoconazole CYP3A inhibitor. Type of series: ADME.

Series [6] concerns Liver microsome. The series can be described thus: Drug metabolism in human liver microsomes assessed as (4E,6Z,8S,9S,10E,12S,13R,14S,16R)-19-(2-(dimethylamino)ethylamino)-13,14-dihydroxy-8-methoxy-4,10,12,16-tetramethyl-3,20,22-trioxo-2-azabicyclo[16.3.1]docosa-1(21),4,6,10,18-pentaen-9-yl carbamate formation at 37 degC in presence of reduced GSH by liquid chromatography-tandem mass spectrometry. Conditions: read-out: Km(app). Type of series: ADME.

In another series the target is Cytochrome P450 2C9 (Homo sapiens, UniProt P11712). The series can be described thus: Drug metabolism assessed as human recombinant CYP2C9-mediated oxidative metabolism at 1 uM by liquid chromatography-tandem mass spectrometry. Type of series: ADME. The following applies: recombinant enzyme.
Sequence of Cytochrome P450 2C9 (P11712 whole entry): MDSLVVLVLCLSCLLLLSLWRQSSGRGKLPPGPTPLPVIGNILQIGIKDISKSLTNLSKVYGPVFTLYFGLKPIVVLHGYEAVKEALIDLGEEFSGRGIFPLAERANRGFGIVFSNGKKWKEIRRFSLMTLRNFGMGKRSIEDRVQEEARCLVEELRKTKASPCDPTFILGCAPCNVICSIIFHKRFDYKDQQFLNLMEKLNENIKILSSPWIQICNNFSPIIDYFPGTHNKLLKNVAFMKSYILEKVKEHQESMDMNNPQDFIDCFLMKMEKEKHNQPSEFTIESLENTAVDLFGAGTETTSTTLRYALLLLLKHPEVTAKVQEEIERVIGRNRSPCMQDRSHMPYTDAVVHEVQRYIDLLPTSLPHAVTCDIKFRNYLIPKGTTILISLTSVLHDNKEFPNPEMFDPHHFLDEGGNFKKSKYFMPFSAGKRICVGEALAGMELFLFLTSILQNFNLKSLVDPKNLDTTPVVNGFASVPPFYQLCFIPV
The target in the next series is T1, Cytochrome P450 2B6 (Homo sapiens, UniProt P20813).
T1 sequence (P20813 whole entry): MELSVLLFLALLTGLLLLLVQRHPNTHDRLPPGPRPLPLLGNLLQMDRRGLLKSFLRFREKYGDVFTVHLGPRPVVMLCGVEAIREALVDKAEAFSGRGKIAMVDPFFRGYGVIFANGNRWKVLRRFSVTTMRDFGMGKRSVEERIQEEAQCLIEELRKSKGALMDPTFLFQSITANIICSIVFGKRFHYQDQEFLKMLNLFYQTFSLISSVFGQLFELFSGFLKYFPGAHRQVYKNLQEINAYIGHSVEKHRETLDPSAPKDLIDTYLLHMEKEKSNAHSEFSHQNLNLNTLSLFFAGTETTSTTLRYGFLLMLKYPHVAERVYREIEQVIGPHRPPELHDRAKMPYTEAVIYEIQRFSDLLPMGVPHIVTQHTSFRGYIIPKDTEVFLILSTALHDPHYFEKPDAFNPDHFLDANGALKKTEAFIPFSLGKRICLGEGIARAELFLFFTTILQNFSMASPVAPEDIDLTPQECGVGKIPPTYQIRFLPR
The series can be described thus: Drug metabolism assessed as human recombinant CYP2B6-mediated oxidative metabolism at 1 uM by liquid chromatography-tandem mass spectrometry. Format: ADME. The following applies: recombinant enzyme.

The test system of series [7] is Liver microsome. The series can be described thus: Metabolic stability in human liver microsomes at 5 uM by liquid chromatography-tandem mass spectrometry. Format: ADME. The gist of the method:
as §1

For orientation: Km means the substrate concentration at which the rate is half of its maximum. As a reminder, the clearance is the volume of plasma or blood freed of the substance per unit of time. A low value points to a low capacity for elimination.

Turning to `CO[C@H]1/C=C\C=C(/C)C(=O)NC2=CC(=O)C(NCCN(C)C)=C(C[C@@H](C)C[C@H](OC)[C@H](O)[C@@H](C)/C=C(\C)[C@@H]1OC(N)=O)C2=O` (stereo in doubt) [ALVESPIMYCIN], the Km came out at 6.61 µM in the series with Liver microsome [1] and 7.83 µM in the series on Liver microsome [6]. For the same compound, the clearance in [2] is 123 mL/min. Further, the Drug metabolism result at Cytochrome P450 2E1, at Cytochrome P450 3A5, in the series with Liver microsome [5], on Cytochrome P450 2C9 and at Cytochrome P450 2B6 was “metabolite_not_detected” in each case. For the same compound, in series [3], the remaining at 2 h was found to be 24%. The half-life in [4] was 16 h. Further, in the series with Liver microsome [7], the Stability entry is recorded as “Stable”.
